According to ChEMBL document CHEMBL1149232, “An aminomethylpyrimidine DPP-IV inhibitor with improved properties” (Bioorg Med Chem Lett, 2004):

Key:
[1] = Octanol water partition coefficient was determined at pH 7.4; assay type: physicochemical
[2] = molecular target: Cytochrome P450 3A4 (Homo sapiens, UniProt P08684); assay: Inhibition of human liver microsome Cytochrome P3A4; assay type: microsomes
Outline: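 CYP3A4 inhibition was measured by a published fluorometric method using BFC as the substrate.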

Cytochrome P450 3A4, sequence (P08684 whole entry): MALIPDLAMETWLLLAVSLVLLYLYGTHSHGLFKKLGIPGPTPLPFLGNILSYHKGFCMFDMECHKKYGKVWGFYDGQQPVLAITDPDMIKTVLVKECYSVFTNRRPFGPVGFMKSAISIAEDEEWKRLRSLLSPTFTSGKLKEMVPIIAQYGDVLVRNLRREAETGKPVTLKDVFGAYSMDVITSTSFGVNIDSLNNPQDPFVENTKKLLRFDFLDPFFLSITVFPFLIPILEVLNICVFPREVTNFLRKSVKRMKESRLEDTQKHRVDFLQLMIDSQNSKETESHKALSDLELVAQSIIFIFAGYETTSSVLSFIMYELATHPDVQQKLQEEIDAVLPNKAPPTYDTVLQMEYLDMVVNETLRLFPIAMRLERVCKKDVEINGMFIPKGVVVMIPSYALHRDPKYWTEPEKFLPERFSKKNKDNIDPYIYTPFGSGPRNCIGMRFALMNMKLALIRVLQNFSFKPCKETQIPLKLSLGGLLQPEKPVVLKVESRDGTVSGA

Row | logD [1] | IC50 [2] [µM] | Structure (SMILES)
1 | 1.4 | – | Cc1nc(N)c(CN)c(-c2ccc(Cl)cc2Cl)n1
2 | 3 | 5.4 | NCc1c(N)nc(-c2ccccc2)nc1-c1ccc(Cl)cc1Cl
3 | 1.6 | – | COc1nc(N)c(CN)c(-c2ccc(Cl)cc2Cl)n1
4 | 0.4 | – | NCc1c(N)nc(N)nc1-c1ccc(Cl)cc1Cl
